System: Fibroblast
Assay: Multiplex assay against human fibroblast
Format: toxicity, cell-based
Summary of the method: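 Live cells carried four stains from seeding: Hoechst33342, BioTracker Green Microtubule Cytoskeleton Dye, MitoTracker Red and Annexin V Alexa Fluor 680. They were imaged on a CQ1 microscope at 37°C and 5% CO2 after compound addition. Using CellPathfinder machine-learning gating, cells were split into Hoechst high-intensity objects or normal cells, normal cells into healthy, pyknosed or fragmented nuclei, and pyknosed cells into mitotic or apoptotic; tubulin, mitochondrial-mass and membrane-permeability phenotypes are per cents of healthy-nucleus cells.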

[1] = 12 h, 1 µM, compound concentration 1 uM, replicate 1
[2] = 12 h, 1 µM, compound concentration 1 uM, replicate 2
[3] = 12 h, 10 µM, compound concentration 10 uM, replicate 1
[4] = 12 h, 10 µM, compound concentration 10 uM, replicate 2
[5] = 24 h, 1 µM, compound concentration 1 uM, replicate 1
[6] = 24 h, 1 µM, compound concentration 1 uM, replicate 2
[7] = 24 h, 10 µM, compound concentration 10 uM, replicate 1
[8] = 24 h, 10 µM, compound concentration 10 uM, replicate 2
[9] = 48 h, 1 µM, compound concentration 1 uM, replicate 1
[10] = 48 h, 1 µM, compound concentration 1 uM, replicate 2
[11] = 48 h, 10 µM, compound concentration 10 uM, replicate 1
[12] = 48 h, 10 µM, compound concentration 10 uM, replicate 2

For CC[C@H](C)C(=O)O[C@H]1C[C@@H](C)C=C2C=C[C@H](C)[C@H](CC[C@@H]3C[C@@H](O)CC(=O)O3)[C@H]21 [LOVASTATIN], the “Population Apoptotic (%)” value [1] was 63%, the “Population Fragmented Nuclei (%)” value [1] was 33% and the “Population Healthy Nuclei (%)” value [1] was 35%. For the same molecule, the “Population Hoechst High Intensity Objects (%)” value [1] was 13%, the “Population Membrane Permeable-Phenotype (%)” value [1] was 23% and the “Population Mitochondria Different-Phenotype (%)” value [1] was 14%. For the same molecule, the “Population Mitotic Cells (%)” value [1] was 36%, the “Population Normal (%)” value [1] was 86% and the “Population Pyknosed Nuclei (%)” value [1] was 31%. The “Population Tubulin-Different-Phenotype (%)” value [1] was 42%, the “Total Cell Count” value [1] was 69 and the “Population Apoptotic (%)” value [2] was 25%. The “Population Fragmented Nuclei (%)” value [2] was 22%, the “Population Healthy Nuclei (%)” value [2] was 68% and the “Population Hoechst High Intensity Objects (%)” value [2] was 11%. For the same molecule, the “Population Membrane Permeable-Phenotype (%)” value [2] was 3%, the “Population Mitochondria Different-Phenotype (%)” value [2] was 6% and the “Population Mitotic Cells (%)” value [2] was 75%. The “Population Normal (%)” value [2] was 88%, the “Population Pyknosed Nuclei (%)” value [2] was 8% and the “Population Tubulin-Different-Phenotype (%)” value [2] was 3%. For the same molecule, the “Total Cell Count” value [2] was 87, the “Population Apoptotic (%)” value [3] was 50% and the “Population Fragmented Nuclei (%)” value [3] was 33%. For the same molecule, the “Population Healthy Nuclei (%)” value [3] was 45%, the “Population Hoechst High Intensity Objects (%)” value [3] was 13% and the “Population Membrane Permeable-Phenotype (%)” value [3] was 22%. For the same molecule, the “Population Mitochondria Different-Phenotype (%)” value [3] was 13%, the “Population Mitotic Cells (%)” value [3] was 50% and the “Population Normal (%)” value [3] was 86%. For the same molecule, the “Population Pyknosed Nuclei (%)” value [3] was 22%, the “Population Tubulin-Different-Phenotype (%)” value [3] was 42% and the “Total Cell Count” value [3] was 115. The “Population Apoptotic (%)” value [4] was 100%, the “Population Fragmented Nuclei (%)” value [4] was 4% and the “Population Healthy Nuclei (%)” value [4] was 90%. For the same molecule, the “Population Hoechst High Intensity Objects (%)” value [4] was 8%, the “Population Membrane Permeable-Phenotype (%)” value [4] was 10% and the “Population Mitochondria Different-Phenotype (%)” value [4] was 12%. For the same molecule, the “Population Mitotic Cells (%)” value [4] was 0%, the “Population Normal (%)” value [4] was 91% and the “Population Pyknosed Nuclei (%)” value [4] was 4%. The “Population Tubulin-Different-Phenotype (%)” value [4] was 20%, the “Total Cell Count” value [4] was 54 and the “Population Apoptotic (%)” value [5] was 44%. The “Population Fragmented Nuclei (%)” value [5] was 36%, the “Population Healthy Nuclei (%)” value [5] was 47% and the “Population Hoechst High Intensity Objects (%)” value [5] was 11%. The “Population Membrane Permeable-Phenotype (%)” value [5] was 11%, the “Population Mitochondria Different-Phenotype (%)” value [5] was 15% and the “Population Mitotic Cells (%)” value [5] was 55%. For the same molecule, the “Population Normal (%)” value [5] was 88%, the “Population Pyknosed Nuclei (%)” value [5] was 16% and the “Population Tubulin-Different-Phenotype (%)” value [5] was 38%. The “Total Cell Count” value [5] was 62, the “Population Apoptotic (%)” value [6] was 40% and the “Population Fragmented Nuclei (%)” value [6] was 22%. For the same molecule, the “Population Healthy Nuclei (%)” value [6] was 70%, the “Population Hoechst High Intensity Objects (%)” value [6] was 9% and the “Population Membrane Permeable-Phenotype (%)” value [6] was 0%. The “Population Mitochondria Different-Phenotype (%)” value [6] was 4%, the “Population Mitotic Cells (%)” value [6] was 60% and the “Population Normal (%)” value [6] was 90%. The “Population Pyknosed Nuclei (%)” value [6] was 7%, the “Population Tubulin-Different-Phenotype (%)” value [6] was 4% and the “Total Cell Count” value [6] was 93. For the same molecule, the “Population Apoptotic (%)” value [7] was 43%, the “Population Fragmented Nuclei (%)” value [7] was 26% and the “Population Healthy Nuclei (%)” value [7] was 48%. For the same molecule, the “Population Hoechst High Intensity Objects (%)” value [7] was 14%, the “Population Membrane Permeable-Phenotype (%)” value [7] was 19% and the “Population Mitochondria Different-Phenotype (%)” value [7] was 10%. For the same molecule, the “Population Mitotic Cells (%)” value [7] was 56%, the “Population Normal (%)” value [7] was 85% and the “Population Pyknosed Nuclei (%)” value [7] was 24%. The “Population Tubulin-Different-Phenotype (%)” value [7] was 28%, the “Total Cell Count” value [7] was 110 and the “Population Apoptotic (%)” value [8] was 28%. For the same molecule, the “Population Fragmented Nuclei (%)” value [8] was 8%, the “Population Healthy Nuclei (%)” value [8] was 79% and the “Population Hoechst High Intensity Objects (%)” value [8] was 7%. For the same molecule, the “Population Membrane Permeable-Phenotype (%)” value [8] was 8%, the “Population Mitochondria Different-Phenotype (%)” value [8] was 4% and the “Population Mitotic Cells (%)” value [8] was 71%. For the same molecule, the “Population Normal (%)” value [8] was 92%, the “Population Pyknosed Nuclei (%)” value [8] was 11% and the “Population Tubulin-Different-Phenotype (%)” value [8] was 23%. The “Total Cell Count” value [8] was 74, the “Population Apoptotic (%)” value [9] was 66% and the “Population Fragmented Nuclei (%)” value [9] was 55%. For the same molecule, the “Population Healthy Nuclei (%)” value [9] was 39%, the “Population Hoechst High Intensity Objects (%)” value [9] was 9% and the “Population Membrane Permeable-Phenotype (%)” value [9] was 26%. For the same molecule, the “Population Mitochondria Different-Phenotype (%)” value [9] was 0%, the “Population Mitotic Cells (%)” value [9] was 33% and the “Population Normal (%)” value [9] was 90%. For the same molecule, the “Population Pyknosed Nuclei (%)” value [9] was 5%, the “Population Tubulin-Different-Phenotype (%)” value [9] was 39% and the “Total Cell Count” value [9] was 64. For the same molecule, the “Population Apoptotic (%)” value [10] was 33%, the “Population Fragmented Nuclei (%)” value [10] was 17% and the “Population Healthy Nuclei (%)” value [10] was 73%. For the same molecule, the “Population Hoechst High Intensity Objects (%)” value [10] was 7%, the “Population Membrane Permeable-Phenotype (%)” value [10] was 23% and the “Population Mitochondria Different-Phenotype (%)” value [10] was 6%. For the same molecule, the “Population Mitotic Cells (%)” value [10] was 66%, the “Population Normal (%)” value [10] was 92% and the “Population Pyknosed Nuclei (%)” value [10] was 9%. For the same molecule, the “Population Tubulin-Different-Phenotype (%)” value [10] was 23%, the “Total Cell Count” value [10] was 69 and the “Population Apoptotic (%)” value [11] was 71%. The “Population Fragmented Nuclei (%)” value [11] was 58%, the “Population Healthy Nuclei (%)” value [11] was 33% and the “Population Hoechst High Intensity Objects (%)” value [11] was 20%. For the same molecule, the “Population Membrane Permeable-Phenotype (%)” value [11] was 19%, the “Population Mitochondria Different-Phenotype (%)” value [11] was 3% and the “Population Mitotic Cells (%)” value [11] was 28%. For the same molecule, the “Population Normal (%)” value [11] was 80%, the “Population Pyknosed Nuclei (%)” value [11] was 7% and the “Population Tubulin-Different-Phenotype (%)” value [11] was 29%. For the same molecule, the “Total Cell Count” value [11] was 115, the “Population Fragmented Nuclei (%)” value [12] was 37% and the “Population Healthy Nuclei (%)” value [12] was 52%. For the same molecule, the “Population Hoechst High Intensity Objects (%)” value [12] was 15%, the “Population Membrane Permeable-Phenotype (%)” value [12] was 14% and the “Population Mitochondria Different-Phenotype (%)” value [12] was 2%. The “Population Normal (%)” value [12] was 84%, the “Population Pyknosed Nuclei (%)” value [12] was 10% and the “Population Tubulin-Different-Phenotype (%)” value [12] was 34%. For the same molecule, the “Total Cell Count” value [12] was 79.
